# Assay outcomes deposited in PubChem BioAssay by The Scripps Research Institute Molecular Screening Center.
# CHRM5 PAM – human M5 muscarinic receptor positive allosteric modulators, primary screen, CHO-K1 cells, Fluo-8 calcium fluorescence; activation, % at 3 µM; Muscarinic acetylcholine receptor M5 (Homo sapiens), P08912; hit rate 0.3% among 360,000; CHO-K1 hM5, ACh EC20 PAM; 0% = ACh EC20, 100% = ACh EC100;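 active = activation above the run cutoff, the mean activation of all test compounds plus 3 SD, cut at about 18% in these data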
#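 Test system: CHO-K1 hM5 cells / Doses: single-point, 3 µM nominal / Times: Post-acetylcholine fluorescence recording 140 s / Technique: Fluo-8 calcium fluorescence / Measure: Max/basal fluorescence ratio as % of EC20–EC100 ACh window / Benchmarks: low control EC20 acetylcholine (0%), high control EC100 acetylcholine (100%) / Replicates: one well per compound, no replicates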
# M4 PAM – human M4 muscarinic receptor positive allosteric modulators, primary screen, CHO-K1 cells, Fluo-8 calcium fluorescence; CHO-K1 hM4/Gqi5, ACh EC20; 0% = ACh EC20, 100% = maximal ACh; activation, % at 3 µM; hit rate 0.4% among 360,000; AID 624126, 2012;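 active = activation above its plate's cutoff, the mean activation of sample wells plus 3 SD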
# Target sequence (P08173 whole entry, looked up): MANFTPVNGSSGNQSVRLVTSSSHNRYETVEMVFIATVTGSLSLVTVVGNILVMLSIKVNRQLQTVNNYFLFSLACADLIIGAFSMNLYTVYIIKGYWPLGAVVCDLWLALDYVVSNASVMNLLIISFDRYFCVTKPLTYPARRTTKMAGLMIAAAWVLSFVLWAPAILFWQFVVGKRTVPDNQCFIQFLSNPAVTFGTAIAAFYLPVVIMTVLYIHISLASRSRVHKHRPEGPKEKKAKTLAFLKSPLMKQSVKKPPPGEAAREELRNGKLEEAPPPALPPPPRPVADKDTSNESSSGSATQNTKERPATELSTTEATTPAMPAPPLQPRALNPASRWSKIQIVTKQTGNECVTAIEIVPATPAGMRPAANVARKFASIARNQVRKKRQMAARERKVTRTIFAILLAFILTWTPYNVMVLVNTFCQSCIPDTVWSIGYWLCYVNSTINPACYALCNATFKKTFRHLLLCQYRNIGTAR
# CHRM4 agonist – human M4 muscarinic receptor agonists, primary screen, CHO-K1 cells, Fluo-8 calcium fluorescence. hit rate 0.14% among 360,000. activation, % at 3 µM. CHO-K1 hM4/Gqi5; vehicle 0%, full acetylcholine response 100%. Muscarinic acetylcholine receptor M4 (Homo sapiens), P08173;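 active = activation above the run mean over all test wells plus 3 SD, cut at about 32% in these data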;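 note: peak over basal fluorescence ratio per well then scaled between controls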
# M4 antag – human M4 muscarinic receptor antagonists, primary screen, CHO cells, Fluo-8 calcium fluorescence | hit rate 0.73% among 360,000 | inhibition, % at 3 µM | CHO-hM4 cells, ACh EC80 | AID 624125, 2012 | Muscarinic acetylcholine receptor M4 (Homo sapiens), P08173;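 active = inhibition above its plate's cutoff, the mean inhibition of sample wells plus 3 SD, cut at about 27% in these data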
# CHRM5 agonist – human M5 muscarinic receptor agonists, primary screen, CHO-K1 cells, Fluo-8 calcium fluorescence; CHO-K1 hM5 cells; 0% DMSO wells, 100% maximal acetylcholine response; activation, % at 3 µM; hit rate 0.19% among 360,000; AID 624037, 2012;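 active = activation above the run's mean over test compounds plus 3 SD, cut at about 23% in these data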;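 note: signal is peak over basal fluorescence ratio across the kinetic read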
# CHRM5 antagonist – human M5 muscarinic receptor antagonists, primary screen, CHO cells, Fluo-8 calcium fluorescence; Muscarinic acetylcholine receptor M5 (Homo sapiens), P08912; CHO-hM5 cells, ACh EC80; inhibition, % at 3 µM; hit rate 0.59% among 360,000; AID 624040, 2012;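 active = inhibition above a per-plate cutoff, the mean of that plate's test compounds plus 3 SD, cut at about 27% in these data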
# Hits are given with their value; – = inactive. A selection: hits, their analogues and other compounds. The true share with any hit is near 1.9%.
SMILES,CHRM5 PAM,M4 PAM,CHRM4 agonist,M4 antag,CHRM5 agonist,CHRM5 antagonist
O=[N+]([O-])c1ccc(S(=O)Cc2ccccc2)c([N+](=O)[O-])c1 (stereo unspecified),–,–,–,76.8,–,–
C=Cc1ccc(Cn2c(C)c(C(=O)NCc3ccc4c(c3)OCCO4)sc2=O)cc1,–,–,–,–,–,–
CCOC(=O)C1CCCN(c2c(C(=O)c3ccccc3)cnc3ccc(OC)cc23)C1 (stereo unspecified),–,–,–,–,32,–
O=C(CCl)N1c2ccccc2Oc2ccc3ccccc3c21,–,–,47.5,31.9,37.5,–
CC(C)N(C(=O)COC(=O)c1cc(Cl)cc(Cl)c1N)C(C)C,–,–,–,–,–,27.2
Cc1cc(C)nc(/N=C(\N)Nc2ccc(SC(F)F)cc2)n1,–,–,96,55,35,–
Cc1ccc(C(=O)NCC(=O)Nc2ccc(S(=O)(=O)Nc3cc(C)nc(C)n3)cc2)cc1,–,–,–,–,–,–
Cc1ccc(C)c(NC(=O)CN2C(=O)COc3ccc(S(=O)(=O)N4CCCC4)cc32)c1,–,–,–,–,–,–
CCCN(C)C[C@H]1OCc2cnnn2CCCC(=O)N([C@H](C)CO)C[C@@H]1C,–,–,–,–,–,–
CNS(=O)(=O)c1ccc(NC(=O)C2c3ccccc3Oc3ccccc32)cc1,–,–,–,–,–,–
CC(C)Oc1cccc(C(=O)NC(=S)Nc2ccc(N3CCN(C)CC3)cc2)c1,–,–,–,39,–,–
Cc1cc(C)cc(OCC(=O)N(C)CC(=O)Nc2ccc(N3CCOCC3)cc2)c1,–,–,–,–,–,–
CCCN1CCN(CCCNC(=O)c2ccc(CS(=O)c3ccccc3C)o2)CC1 (stereo unspecified),–,–,–,–,–,–
Cc1[nH]c(C)c(S(=O)(=O)NCc2ccc(N(C)C)cc2)c1C(=O)N1CCCC1,–,17.5,–,–,–,–
CC(C)(C)OC(=O)C[C@@H]1C/C=C\C[C@@H](CC(=O)N(CCO)Cc2ccccc2)C(=O)N[C@@H](c2ccccc2)COC1=O,–,–,–,–,–,29.4
CC(C)OP(=O)(OC(C)C)C(Nc1cccc(C(=O)O)c1)c1ccccc1 (stereo unspecified),–,–,–,–,–,–
CC1=C(C)CS(=O)N(S(=O)(=O)c2ccccc2)C1 (stereo unspecified),–,–,–,–,–,–
CCOC(=O)C1CCCN(C(=S)Nc2cc(C)cc(C)c2)C1 (stereo unspecified),–,–,–,–,28.4,–
CCCCCC(=O)Nc1cc(S(=O)(=O)N2CCCCC2)ccc1N1CCOCC1,–,–,–,–,–,–
CCC1CCCCN1CCCNC(=O)c1ccc2c(c1)N(Cc1c(F)cccc1Cl)C(=O)CS2 (stereo unspecified),–,–,–,99.5,–,75.5
Cc1occc1C(=O)Nc1cccc(Cl)c1Cl,–,–,–,–,–,–
CCOc1ccc(C2NCCc3cc(OC)c(OC)cc32)cc1OC (stereo unspecified),–,14,–,–,–,–
Cc1nc(C)c(-c2ccc(SCC(=O)Nc3cccc(Cl)c3C)nn2)s1,–,–,–,–,–,–
CC(=O)c1sc2nc(C)cc(C)c2c1N,–,–,–,–,–,–
Cc1cccc(N2C(=O)N3[C@H](c4ccc(F)cc4)[C@@H]4C(=O)N(C5CCCCC5)C(=O)[C@@H]4[C@]3(Cc3ccc(Cl)cc3)C2=O)c1,–,–,–,–,–,–
SMILES,CHRM5 PAM,M4 PAM,CHRM4 agonist,M4 antag,CHRM5 agonist,CHRM5 antagonist
Cc1ccc(S(=O)(=O)NCCC(=O)N2CCC(C(N)=O)CC2)cc1C,–,26.4,–,–,–,–
CCOC(=O)C1=CCC2C(=O)N(CC)C(=O)C12 (stereo unspecified),–,–,–,–,–,–
CCC(=O)Nc1ccc(NC(=S)NC(=O)/C=C/c2ccco2)cc1,–,–,–,–,–,–
O=C(NCCc1ccccc1O)c1cc2c(cc1[N+](=O)[O-])OCO2,–,–,–,–,–,–
COC(=O)C1=C(N)Oc2cc(C)[nH]c(=O)c2C1c1ccncc1 (stereo unspecified),20.0,–,–,–,–,–
O=C(NCCSCc1ccccc1)c1ccc(C2SCC(=O)N2Cc2ccccc2)cc1 (stereo unspecified),–,–,–,34.5,–,–
CCOC(=O)c1cn(Cc2ccccc2)c2cc(C)nn2c1=O,–,–,–,–,–,–
CN1CCN(S(=O)(=O)c2ccc(NC(=O)c3cccc(S(=O)(=O)N4CCCC4)c3)cc2)CC1,–,–,–,37,–,29
COc1cc(OC)cc(-c2c(C#Cc3ccsc3)c3cc(-c4ccccc4OC)ccc3n2C)c1,–,–,–,–,–,–
C/C(=N\NC(N)=S)C1=CCC2C3CC[C@H]4CC(O)CC[C@]4(C)C3CC[C@]12C (stereo partly specified),–,–,–,–,–,–
Cc1nn(C)cc1C(C(=O)NC1CCCCC1)N(C(=O)c1cnccn1)c1ccc(Oc2ccccc2)cc1 (stereo unspecified),–,24.2,–,–,–,–
COc1ccc(C(CNc2ccc(S(=O)(=O)N3CCCC3)cc2[N+](=O)[O-])N2CCCC2)cc1 (stereo unspecified),–,–,–,–,–,32.2
Cc1ccc(SCC(=O)N2CCCC2)cc1,18.8,–,–,–,–,–
Cc1nn(-c2cc(N3CCNCC3)ccc2[N+](=O)[O-])c(=O)c2ccccc12,19,–,–,–,–,–
COCCn1c(=NC(=O)/C=C/c2cccs2)sc2cc(NC(C)=O)ccc21,–,21.4,–,–,–,–
O=C(C=Cc1ccccn1)c1ccccc1O,–,–,–,–,–,–
CC1CN(S(=O)(=O)c2cccc3nsnc23)CC(C)O1 (stereo unspecified),–,–,–,26.5,–,–
Cc1occc1C(=O)N1CCCC(CCC(=O)NCc2ccc(F)c(F)c2)C1 (stereo unspecified),–,–,–,–,–,–
CC(NC(=O)Cn1ccsc1=N)C12CC3CC(CC(C3)C1)C2 (stereo unspecified),–,–,–,–,–,–
COc1ccc(-c2cn(-c3ccc(C)cc3)c(=O)n2CC(=O)Nc2cccc(F)c2)cc1,26,–,–,–,–,–
CCc1ccc(-c2cc3c(=O)n(CC(=O)NCCCN4CCN(CC)CC4)nc(C)n3n2)cc1,–,–,–,–,–,–
CC(C)c1ccc(S(=O)(=O)Nc2ccc(SC(F)F)cc2)cc1,–,–,–,28,–,–
COc1ccc(CN2CCCC(C(=O)c3ccc4c(c3)OCO4)C2)c(F)c1 (stereo unspecified),–,–,–,61,–,–
O=C1NCCN1CCNc1nc(NCc2ccccc2)nc2ccsc12,–,–,46,52,–,–
Cc1ccc(CSC(Nc2ccc(F)cc2)=C(C#N)C#N)cc1,–,–,–,–,–,31.0
